≈ marks a conversion by molar mass, not a printed value.
Legend:
Pichia kudriavzevii [1] = assay: Antifungal activity against Candida krusei after 48 hrs by M27-A3 CLSI method; assay type: functional
How it was run: (§1)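 Broth microdilution in RPMI 1640, two-fold serial dilutions, final test range 0.125–64 µg mL-1 (fluconazole reference 0.0078–128 µg mL-1). Inoculum 1.0×10^3–1.5×10^3 cells mL-1 from yeasts grown 24 h at 35 °C on Sabouraud dextrose agar. Incubation 35 °C, read at 48 h. MIC = lowest concentration giving >50% turbidity decrease versus growth control. Run three times in triplicate. C. parapsilosis ATCC22019 served as QC.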

Candida parapsilosis [2] = assay: Antifungal activity against Candida parapsilosis ATCC 22019 after 48 hrs by M27-A3 CLSI method; assay type: functional; details: Lodderomyces parapsilosis, ATCC 22019, 48 h; how it was run: as §1
Candida tropicalis [3] = assay: Antifungal activity against Candida tropicalis PMC 0910 after 48 hrs by M27-A3 CLSI method; assay type: functional; details: PMC 0910, 48 h; how it was run: as §1
Candida = assay: Antifungal activity against Candida sp. after 48 hrs by M27-A3 CLSI method; assay type: functional; how it was run: as §1
Nakaseomyces glabratus [4] = assay: Antifungal activity against Candida glabrata PMC 0805 after 48 hrs by M27-A3 CLSI method; assay type: functional; details: PMC 0805, 48 h; how it was run: as §1
Pichia kudriavzevii [5] = assay: Antifungal activity against Candida krusei PMC 0613 after 48 hrs by M27-A3 CLSI method; assay type: functional; how it was run: as §1
Candida parapsilosis [6] = assay: Antifungal activity against Candida parapsilosis after 48 hrs by M27-A3 CLSI method; assay type: functional; details: Lodderomyces parapsilosis; how it was run: as §1
Candida albicans [7] = assay: Antifungal activity against Candida albicans ATCC 24433 after 48 hrs by M27-A3 CLSI method; assay type: functional; how it was run: as §1
Candida albicans [8] = assay: Antifungal activity against Candida albicans ATCC 76615 after 48 hrs by M27-A3 CLSI method; assay type: functional; details: ATCC 76615, 48 h; how it was run: as §1
Pichia kudriavzevii [9] = assay: Antifungal activity against Candida krusei DSM 6128 after 48 hrs by M27-A3 CLSI method; assay type: functional; details: DSM 6128, 48 h; how it was run: as §1
Candida tropicalis [10] = assay: Antifungal activity against Candida tropicalis after 48 hrs by M27-A3 CLSI method; assay type: functional; how it was run: as §1
Candida albicans [11] = assay: Antifungal activity against Candida albicans after 48 hrs by M27-A3 CLSI method; assay type: functional; how it was run: as §1
Candida tropicalis [12] = assay: Antifungal activity against Candida tropicalis DSM 11953 after 48 hrs by M27-A3 CLSI method; assay type: functional; details: DSM 11953, 48 h; how it was run: as §1
Candida parapsilosis [13] = assay: Antifungal activity against Candida parapsilosis DSM 11224 after 48 hrs by M27-A3 CLSI method; assay type: functional; how it was run: as §1
Nakaseomyces glabratus [14] = assay: Antifungal activity against Candida glabrata after 48 hrs by M27-A3 CLSI method; assay type: functional; how it was run: as §1
Candida albicans [15] = assay: Antifungal activity against Candida albicans ATCC 3153 after 48 hrs by M27-A3 CLSI method; assay type: functional; details: ATCC 3153, 48 h; how it was run: as §1
Candida albicans [16] = assay: Antifungal activity against Candida albicans ATCC 10231 after 48 hrs by M27-A3 CLSI method; assay type: functional; details: ATCC 10231, 48 h; how it was run: as §1
Candida tropicalis [17] = assay: Antifungal activity against Candida tropicalis DSM11953 after 48 hrs by M27-A3 CLSI method
[18] = Cytotoxicity against human U937 cells after 48 hrs by MTT assay; assay type: cell-based, U-937
How it was run: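 U937 human monocytic cells, 2×10^4 per well, in phenol-red-free RPMI 1640 with 10% FBS, L-glutamine, penicillin and streptomycin. Exposed 48 h at 37 °C, 5% CO2, to compounds dissolved in DMSO at final 8–128 µg mL-1, at least five concentrations, each in three replicates. MTT added for 3–4 h, crystals dissolved, OD read at 570 nm. CC50 taken against DMSO-only control. Means ± SD from three independent experiments.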

Pichia kudriavzevii [19] = assay: Ratio MIC for fluconazole to compound for Candida krusei after 48 hrs by M27-A3 CLSI method; assay type: functional
[20] = Selectivity index, ratio of CC50 for human U937 cells to MIC for Candida Sp.; assay type: functional, U-937
How it was run: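 SI = CC50 from the 48 h U937 MTT assay divided by the mean MIC across all Candida species. That MIC comes from CLSI M27-A3 broth microdilution in RPMI 1640, 35 °C, read at 48 h.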

[21] = Pichia kudriavzevii, PMC 0613, 48 h, read-out: MIC
[22] = Candida albicans, ATCC 24433, 48 h, read-out: MIC
[23] = Lodderomyces parapsilosis, DSM 11224, 48 h, read-out: MIC

SMILES | MIC (Pichia kudriavzevii [1]) [µg/mL] | MIC (Candida parapsilosis [2]) [µg/mL] | MIC (Candida tropicalis [3]) [µg/mL] | MIC (Candida) [µg/mL] | MIC50 (Candida) [µg/mL] | MIC90 (Candida) [µg/mL] | MIC (Nakaseomyces glabratus [4]) [µg/mL] | MIC (Pichia kudriavzevii [5]; [21]) [µg/mL] | MIC (Candida parapsilosis [6]) [µg/mL] | MIC (Candida albicans [7]; [22]) [µg/mL] | MIC (Candida albicans [8]) [µg/mL] | MIC (Pichia kudriavzevii [9]) [µg/mL] | MIC (Candida tropicalis [10]) [µg/mL] | MIC (Candida albicans [11]) [µg/mL] | MIC50 (Candida albicans [11]) [µg/mL] | MIC90 (Candida albicans [11]) [µg/mL] | MIC (Candida tropicalis [12]) [µg/mL] | MIC (Candida parapsilosis [13]; [23]) [µg/mL] | MIC (Candida albicans [15]) [µg/mL] | MIC (Candida albicans [16]) [µg/mL] | further results
OC(Cn1cncn1)(Cn1cncn1)c1ccc(F)cc1F [FLUCONAZOLE] | 26 (≈ 84.9 µM) | 2 (≈ 6.53 µM) | 2.5 (≈ 8.16 µM) | 7.9 (≈ 25.8 µM) | 2 (≈ 6.53 µM) | 16 (≈ 52.2 µM) | 0.5 (≈ 1.63 µM) | 12 (≈ 39.2 µM) | 1.6 (≈ 5.22 µM) | 1 (≈ 3.27 µM) | 0.25 (≈ 0.816 µM) | 16 (≈ 52.2 µM) | 3.25 (≈ 10.6 µM) | 4.9 (≈ 16 µM) | 1 (≈ 3.27 µM) | 16 (≈ 52.2 µM) | 1 (≈ 3.27 µM) | 1 (≈ 3.27 µM) | 16 (≈ 52.2 µM) | 2 (≈ 6.53 µM) | MIC (Nakaseomyces glabratus [14]): 0.87 µg/mL (≈ 2.84 µM)
O=C(OC(Cn1ccnc1)c1ccc(F)cc1)c1ccc(-c2ccccc2)cc1 (single isomer, unassigned; (+)) |  |  |  |  |  |  |  |  |  |  |  |  |  |  |  |  |  |  |  |  | MIC (Pichia kudriavzevii [5]): 64 µg/mL (≈ 166 µM); MIC (Candida tropicalis [17]): 32 µg/mL (≈ 82.8 µM); MIC (Candida albicans [7]): 64 µg/mL (≈ 166 µM); MIC (Candida parapsilosis [13]): 35.55 µg/mL (≈ 92 µM)
O=C(OC(Cn1ccnc1)c1ccc(C(F)(F)F)cc1)c1cccc(C(F)(F)F)c1 (racemic) |  | 64 (≈ 149 µM) | 32 (≈ 74.7 µM) | 100 (≈ 233 µM) | 128 (≈ 299 µM) | 128 (≈ 299 µM) | > 64 | 64 (≈ 149 µM) |  | ≥ 64 | ≥ 64 | > 64 |  | 91.4 (≈ 213 µM) | 64 (≈ 149 µM) | 128 (≈ 299 µM) | > 64 | > 64 | ≥ 64 | 64 (≈ 149 µM) | 
O=C(Nc1cc(Cl)nc(Cl)c1)OC(Cn1ccnc1)c1ccc(Cl)cc1 (racemic) |  | > 64 | > 64 | 121 (≈ 294 µM) | 128 (≈ 311 µM) | 128 (≈ 311 µM) | > 64 | > 64 |  | > 64 | > 64 | > 64 |  | 119 (≈ 289 µM) | 128 (≈ 311 µM) | 128 (≈ 311 µM) | > 64 | > 64 | > 64 | > 64 | 
OC(Cn1ccnc1)c1ccccc1 (racemic) |  | ≥ 64 | > 64 | 98.5 (≈ 523 µM) | 64 (≈ 340 µM) | 128 (≈ 680 µM) | > 64 | > 64 |  | 64 (≈ 340 µM) | > 64 | > 64 |  | 107 (≈ 567 µM) | 128 (≈ 680 µM) | 128 (≈ 680 µM) | 64 (≈ 340 µM) | ≥ 64 | ≥ 64 | > 64 | 
O=C(OC(Cn1ccnc1)c1ccc(Cl)cc1)c1ccc(-c2ccccc2)cc1 (racemic) | 3.7 (≈ 9.18 µM) | 1 (≈ 2.48 µM) | 1 (≈ 2.48 µM) | 1.9 (≈ 4.72 µM) | 1 (≈ 2.48 µM) | 4 (≈ 9.93 µM) | 1 (≈ 2.48 µM) | 1 (≈ 2.48 µM) | 1.05 (≈ 2.61 µM) | 0.25 (≈ 0.621 µM) | 4 (≈ 9.93 µM) | 4 (≈ 9.93 µM) | 0.89 (≈ 2.21 µM) | 1.7 (≈ 4.22 µM) | 1 (≈ 2.48 µM) | 4 (≈ 9.93 µM) | 0.125 (≈ 0.31 µM) | 0.25 (≈ 0.621 µM) | 0.125 (≈ 0.31 µM) | 1 (≈ 2.48 µM) | CC50 at 48 h [18]: 88.3 µg/mL (≈ 219 µM); Ratio (Pichia kudriavzevii [19]): 7; MIC (Nakaseomyces glabratus [14]): 1 µg/mL (≈ 2.48 µM); Selectivity Index [20]: 49.1

— ChEMBL document CHEMBL1944618, “Synthesis and antifungal activity of a new series of 2-(1H-imidazol-1-yl)-1-phenylethanol derivatives” (Eur J Med Chem, 2012)
